Screens deposited in PubChem BioAssay by The Scripps Research Institute Molecular Screening Center.
RORa inhibitor: RORA (human) inhibition | CHO-K1 Gal4-RORA LBD luciferase reporter, luminescence | inhibition, % at 10 µM | hit rate 0.43% among 65,000 | AID 561;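 active = inhibition above the mean of all tested compounds plus 3 SD, cut at about 52% in these data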;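 note: 0% = RORA-transfected cells with DMSO and 100% = mock-transfected cells lacking RORA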
Target sequence (P35398 whole entry, looked up, the tested form may be a part): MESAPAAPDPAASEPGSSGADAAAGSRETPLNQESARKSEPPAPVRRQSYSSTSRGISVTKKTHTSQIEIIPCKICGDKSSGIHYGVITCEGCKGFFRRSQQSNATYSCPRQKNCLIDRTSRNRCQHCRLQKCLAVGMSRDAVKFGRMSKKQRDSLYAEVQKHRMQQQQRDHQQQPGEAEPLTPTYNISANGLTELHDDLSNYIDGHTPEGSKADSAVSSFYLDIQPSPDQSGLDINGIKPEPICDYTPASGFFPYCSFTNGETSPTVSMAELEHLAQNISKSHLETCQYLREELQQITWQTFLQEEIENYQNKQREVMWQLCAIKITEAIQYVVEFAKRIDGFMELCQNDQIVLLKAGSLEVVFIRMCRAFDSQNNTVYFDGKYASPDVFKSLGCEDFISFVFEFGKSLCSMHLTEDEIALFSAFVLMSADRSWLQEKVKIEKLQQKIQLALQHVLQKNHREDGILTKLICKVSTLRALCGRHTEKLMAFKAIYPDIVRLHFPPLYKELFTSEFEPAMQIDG
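Test system: CHO-K1 cells with Gal4-hRORA LBD fusion and pG5-luc reporter | Timing: 20 h compound treatment, 37 °C | Detection: Luminescence from basal luciferase reporter expression | Read-out basis: % inhibition of basal luciferase versus +RORA/-RORA DMSO controls | Repeats: One measurement per compound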
* = called active by the depositor. The entries come from a sample that favours hits as a whole.

Results for CCn1c(-c2ccc(N)cc2)nc2ccccc21 ?
RORa inhibitor: -49.9

What do the screens show for `Cc1c(Cl)cnc(NC(=O)COC(=O)C(NC(=O)c2ccco2)C(C)C)c1Cl` (stereo not given)?
RORa inhibitor: 6.6

Results for CCOC(=O)N1CCN(C(=O)c2cc(-c3ccc(OCC)cc3)nc3ccccc23)CC1 ?
RORa inhibitor: -135.7

How did COc1ccc(Nc2nc(C)cc(C)c2C#N)cc1 do in these assays?
RORa inhibitor: -4.4

How did Cc1ccc(C(=O)Nc2nc3ccccc3n2CCN2CCCC2)cc1 do in these assays?
RORa inhibitor: -61.8

Results for O=C(Nc1ccc2c(c1)OCO2)Oc1ccccc1 ?
RORa inhibitor: -8.5

Results for Cc1cccc(OCC(=O)NCCN2CCOCC2)c1 ?
RORa inhibitor: -1.7

What do the screens show for `Cc1oc2cc3c(C(=O)OCCN(C)C)c(C)oc3cc2c1C(=O)OCCN(C)C`?
RORa inhibitor: 82.1*

How did N#Cc1c(NC(=O)CSc2nc(N)cc(=O)[nH]2)sc2c1CCCCCC2 do in these assays?
RORa inhibitor: 52.2*

Results for COc1ccc(C2C(C(=O)N3CCN(c4ccccc4F)CC3)c3ccccc3C(=O)N2C)cc1 (stereo not given) ?
RORa inhibitor: 10.3

How did COc1cc(CC(NC(C)=O)C(=O)NC2CCN(c3nc(C)cc(C)c3C#N)CC2)cc(OC)c1 (stereo not given) do in these assays?
RORa inhibitor: 74.7*

How did CCOC(=O)c1ccc(NC(=O)CCc2nc(-c3ccccc3)no2)cc1 do in these assays?
RORa inhibitor: -6.7

What do the screens show for `COc1cccc(NC(=O)c2ccc(S(=O)(=O)N3CCCCC3)cc2)c1`?
RORa inhibitor: 31.2

Results for CC(=O)Nc1ccccc1OCC(=O)c1cc(C)n(Cc2cccs2)c1C ?
RORa inhibitor: 88.8*

What do the screens show for `Cc1cc(C(=O)CSc2nnc(-c3ccco3)o2)c(C)n1Cc1ccco1`?
RORa inhibitor: 1.9

What do the screens show for `C=CS(=O)(=O)c1ccc(Oc2ccc(S(=O)(=O)C=C)cc2)cc1`?
RORa inhibitor: 94.5*

Results for Cc1sc2ncnc(NCCCn3ccnc3)c2c1C ?
RORa inhibitor: 16.2

How did CCOc1ccc2oc(-c3ccccc3)c(C(=O)O)c2c1 do in these assays?
RORa inhibitor: -3.8

How did CN(C)C(=O)N1CCN(C(=O)c2ccccc2Sc2ccccc2C#N)CC1 do in these assays?
RORa inhibitor: 7.4

What do the screens show for `Cc1csc(SCC(=O)c2cc(C)n(Cc3cccs3)c2C)n1`?
RORa inhibitor: 77.1*

Results for COC(=O)C1=C(CN2CCCc3ccccc32)NC(=O)NC1c1ccc(F)cc1 (stereo not given) ?
RORa inhibitor: 77.6*

Results for CC(=O)N1CCCc2cc(S(=O)(=O)NCc3ccc(C)cc3)ccc21 ?
RORa inhibitor: 2.8

What do the screens show for `c1ccc(CSCc2cn3ccsc3n2)cc1`?
RORa inhibitor: -57.6

Results for Cc1csc(SCc2ccccc2C(=O)O)n1 ?
RORa inhibitor: -12.7

How did CCN1C(=O)/C(=C2\SC(=S)N(CCCOC)C2=O)c2ccccc21 do in these assays?
RORa inhibitor: 2.9

How did Nc1ccc2oc(CCc3ccccc3)nc2c1 do in these assays?
RORa inhibitor: -144.5

Results for CCOC(=O)C1=C(C)NC(=O)NC1c1ccc(NC(C)=O)cc1 (stereo not given) ?
RORa inhibitor: -3.2

What do the screens show for `COc1cc(C(=O)NC2=NCCS2)ccc1OCc1c(C)noc1C`?
RORa inhibitor: 5.2

Results for Cn1c(SCc2ccon2)nc2ccccc2c1=O ?
RORa inhibitor: 6.2

What do the screens show for `Cc1cccn2cc(-c3ccccc3)nc12`?
RORa inhibitor: -75.8

What do the screens show for `O=S(=O)(Nc1nc2ccccc2nc1NCc1ccco1)c1cccs1`?
RORa inhibitor: 9.2

How did CC(=O)c1c(C)[nH]c(C(=O)OCCCCN2C(=O)c3ccccc3C2=O)c1C do in these assays?
RORa inhibitor: 77.7*

How did Nc1nc(-c2ccccc2)cc(-c2ccccc2O)n1 do in these assays?
RORa inhibitor: -49.2

Results for Cc1ccc2c(c1)cc(CN(Cc1ccc3c(c1)OCO3)C(=O)c1cnccn1)c1nnnn12 ?
RORa inhibitor: 8.9

Results for Cc1ccc2c(c1)-c1cc(C)nn1C(c1sccc1C)N2 (stereo not given) ?
RORa inhibitor: 1.0

Results for Clc1ccc(OCc2nc(-c3ccncc3)no2)c(Br)c1 ?
RORa inhibitor: -58.9

How did CN(C)CCOC(=O)C1(c2ccccc2)CCOCC1 do in these assays?
RORa inhibitor: 2.6

What do the screens show for `CN1CCN(C(=O)c2ccc(COc3ccc(Cl)cc3Cl)cc2)CC1`?
RORa inhibitor: -4.2

How did CCN(C(=O)c1ccc(C(C)(C)C)cc1)c1nnc(Cn2nnc3ccccc32)s1 do in these assays?
RORa inhibitor: 66.2*

How did COc1ccc(C2CCCN2C(=O)Nc2cccc(C(C)=O)c2)cc1OC (stereo not given) do in these assays?
RORa inhibitor: -4.9

What do the screens show for `Cc1nc2ccc(NC(=O)Cc3cccs3)cc2s1`?
RORa inhibitor: -53.4

What do the screens show for `COc1ccc2c(c1)S/C(=C\C(=O)c1ccncc1)N2C`?
RORa inhibitor: -57.6

How did CN(CCO)c1ncnc2nc[nH]c12 do in these assays?
RORa inhibitor: 5.4

How did O=C(O)c1cc(Cl)c(Cl)cc1C(=O)N1CCCC1 do in these assays?
RORa inhibitor: 11.2

What do the screens show for `S=c1nc(-c2ccccc2)n(CCN2CCOCC2)c2c1CCCC2`?
RORa inhibitor: 2.8
